Experimental data taken from ChEMBL document CHEMBL4196072, “Marliolide inhibits skin carcinogenesis by activating NRF2/ARE to induce heme oxygenase-1” (Eur J Med Chem, 2018).
Values belong to the molecule of their own block, whether it stands above or below them. Activity calls are given as the source filed them. The rule behind the calls is not given here.

What was measured:
[1] = target: Kelch-like ECH-associated protein 1 (Mus musculus) (UniProt Q9Z2X8); assay: Binding affinity to Keap1 in NRF2+/+ MEF assessed as induction of NRF2/ARE activation-mediated HO1 expression at 10 uM after 24 hrs by Western blot analysis; type: cell-based
HaCaT [2] = assay: Cell cycle arrest in human HaCaT cells assessed as accumulation at G1/S phase at 10 uM after 24 hrs by propidium iodide staining based flow cytometry
Summary of the method: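 HaCaT cells were exposed to agent for 24 h, with etoposide as positive control. Cells (1x10⁶ per group) were fixed in PBS/70% EtOH (3:7), washed, stained with propidium iodide (20 µg/ml), and G1/S distribution was measured by flow cytometry.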

Mus musculus [3] = assay: Upregulation of HO-1 expression in skin lysates of mouse at 10 umole applied topically up to 24 hrs by Western blot analysis; type: functional, organism-based; details: Zone of skin, Lysate
HaCaT [4] = assay: Induction of apoptosis in human HaCaT cells assessed as increase in cleaved caspase-3 protein expression at 10 uM after 6 to 24 hrs by Western blot analysis; type: cell-based
Summary of the method: (§1)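 HaCaT cells were exposed to agent or etoposide for various times. RIPA lysates were analysed by SDS-PAGE and Western blot with cleaved caspase-3 and cleaved PARP antibodies, with ECL detection and actin as loading control.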

Mus musculus [5] = assay: Downregulation of 4-HNE expression in skin lysates of DMBA/TPA-induced mouse skin carcinogenesis model at 10 umol administered topically 3 times per week up to 10 weeks with TPA starting from 1 week post DMBA treatment by immunofluorescence microscopic method; type: functional, organism-based; details: Zone of skin, Lysate
Summary of the method: (§2)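 Skin came from the two-stage DMBA/TPA model in hairless mice: DMBA 2 µmole once topically, then TPA 10 nmole ± agent 10 µmole three times weekly. At sacrifice, skin was formalin-fixed and paraffin-embedded. Sections were incubated overnight at 4°C with 8-OH-G or 4-HNE primary antibody, then probed with FITC-conjugated secondary antibody for fluorescence imaging.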

Mus musculus [6] = assay: Downregulation of 8-OH-G expression in skin lysates of DMBA/TPA-induced mouse skin carcinogenesis model at 10 umol administered topically 3 times per week up to 10 weeks with TPA starting from 1 week post DMBA treatment by immunofluorescence microscopic method; type: functional, organism-based; details: Zone of skin, Lysate; summary of the method: as §2
HaCaT [7] = assay: Cytotoxicity against human HaCaT cells assessed as reduction in cell viability by measuring morphological changes at 10 uM after 24 hrs by phase contrast microscopic method; type: cell-based
Summary of the method: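 HaCaT cells were exposed to agent or etoposide, and gross cell morphology was examined by phase-contrast microscopy.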

Mus musculus [8] = assay: Anti-carcinogenic effect in hairless mouse assessed as inhibition of number of DMBA/TPA-induced papilloma formation at 10 umol administered topically 3 times per week up to 10 weeks with TPA starting from 1 week post DMBA treatment; type: functional, organism-based
Summary of the method: (§3)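 Male hairless mice (6 weeks old at purchase, acclimated one week) received a single topical dose of DMBA (2 µmole) or acetone vehicle in week 1. From week 2, the back was treated with TPA (10 nmole) alone or with test agent (10 µmole), three times per week. Papillomas were counted manually at the end of each week. At sacrifice, skin was formalin-fixed, paraffin-embedded and H/E-stained for phase-contrast imaging.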

[9] = target: Kelch-like ECH-associated protein 1 (Mus musculus) (UniProt Q9Z2X8); assay: Binding affinity to Keap1 in NRF2-/- MEF assessed as induction of HO1 expression at 10 uM after 24 hrs by Western blot analysis; type: cell-based
Mus musculus [10] = assay: Anti-carcinogenic effect in hairless mouse assessed as inhibition of incidence of DMBA/TPA-induced papilloma formation at 10 umol administered topically 3 times per week up to 10 weeks with TPA starting from 1 week post DMBA treatment; type: functional, organism-based; summary of the method: as §3
[11] = target: Kelch-like ECH-associated protein 1 (Homo sapiens) (UniProt Q14145); assay: Binding affinity to Keap1 in human HaCaT cells assessed as activation of NRF2 by measuring nuclear translocation of NRF2 at 10 uM after 6 to 12 hrs by immunofluorescence assay; type: cell-based
Summary of the method: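 Confluent HaCaT cells on glass were exposed to agent for 6 h and 12 h, blocked with 1% BSA for 30 min, and fixed with paraformaldehyde. They were incubated overnight at 4°C with NRF2 antibody, then with FITC-conjugated secondary antibody, and imaged by confocal microscopy.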

Mus musculus [12] = assay: Upregulation of GCLC expression in skin lysates of mouse at 10 umole applied topically up to 24 hrs by Western blot analysis; type: functional, organism-based; details: Zone of skin, Lysate
Mus musculus [13] = assay: Anti-carcinogenic effect in hairless mouse assessed as inhibition of DMBA/TPA-induced papilloma growth at 10 umol administered topically 3 times per week up to 10 weeks with TPA starting from 1 week post DMBA treatment by hematoxylin/eosin staining based phase-contrast microscopic method; type: functional, organism-based; summary of the method: as §3
HaCaT [14] = assay: Cytotoxicity against human HaCaT cells assessed as reduction in cell viability at 10 uM after 24 hrs by MTT method; type: cell-based
Summary of the method: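 HaCaT cells were seeded at 30,000 per well and exposed to agent at 10 µM for 24 h. After a PBS wash, cells were incubated with MTT (5 mg/ml) for 4 h, lysed in DMSO, and absorbance was read at 560 nm.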

HaCaT [15] = assay: Induction of apoptosis in human HaCaT cells assessed as increase in cleaved PARP protein expression at 10 uM after 6 to 24 hrs by Western blot analysis; type: cell-based; summary of the method: as §1
[16] = target: Kelch-like ECH-associated protein 1 (Homo sapiens) (UniProt Q14145); assay: Binding affinity to Keap1 in human HaCaT cells assessed as induction of NRF2/ARE activation-mediated HO1 expression at 10 uM by Western blot analysis; type: cell-based; details: TDE = time-dependent effect
Summary of the method: (§4)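 HaCaT cells were grown in RPMI with 10% FBS and Pen/Strep and treated with agent from DMSO stock (1/1000 dilution), across concentrations for 24 h or over a time course. Cells were lysed in RIPA buffer and protein was measured by BCA. Equal amounts were separated by SDS-PAGE, blotted to PVDF, blocked in 5% milk/PBST, probed overnight at 4°C with HO-1 or NRF2 antibody, and detected by ECL. Actin served as loading control.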

Mus musculus [17] = assay: Upregulation of NRF2 expression in skin lysates of mouse at 10 umole applied topically up to 24 hrs by Western blot analysis; type: functional, organism-based; details: Zone of skin, Lysate
[18] = target: Kelch-like ECH-associated protein 1 (Mus musculus) (UniProt Q9Z2X8); assay: Binding affinity to Keap1 in NRF2+/+ MEF assessed as induction of NRF2/ARE activation-mediated HO1 expression at 10 uM up to 8 hrs by RT-PCR method; type: cell-based
[19] = target: Kelch-like ECH-associated protein 1 (Homo sapiens) (UniProt Q14145); assay: Binding affinity to Keap1 in human HaCaT cells assessed as induction of NRF2/ARE activation-mediated HO1 expression at 1 to 10 uM after 24 hrs by Western blot analysis; type: cell-based; summary of the method: as §4
[20] = target: Kelch-like ECH-associated protein 1 (Mus musculus) (UniProt Q9Z2X8); assay: Binding affinity to Keap1 in NRF2-/- MEF assessed as induction of NRF2/ARE activation-mediated HO1 expression at 10 uM up to 8 hrs by RT-PCR method; type: cell-based
[21] = target: Kelch-like ECH-associated protein 1 (Homo sapiens) (UniProt Q14145); assay: Binding affinity to Keap1 in human HaCaT cells assessed as induction of NRF2/ARE activation-mediated HO1 expression at 10 uM after 6 to 24 hrs by Western blot analysis; type: cell-based; summary of the method: as §4
[22] = target: Kelch-like ECH-associated protein 1 (Homo sapiens) (UniProt Q14145); assay: Binding affinity to Keap1 in human HaCaT cells assessed as induction of NRF2/ARE activation-mediated HO1 mRNA expression at 10 uM RT-PCR method; type: cell-based; details: TDE = time-dependent effect
Summary of the method: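 HaCaT cells were treated at 10 µM (DMSO, 1/1000) for 4, 8 and 12 h. Total RNA was analysed by SYBR real-time RT-PCR with HO-1-specific primers. Cycling was 95 °C for 5 min; 40 cycles of 95 °C 10 s, 59 °C 10 s, 72 °C 20 s; then 95 °C 10 s.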

[23] = target: Kelch-like ECH-associated protein 1 (Homo sapiens) (UniProt Q14145); assay: Binding affinity to Keap1 in human HaCaT cells at 10 nmol by immunoprecipitation assay; type: cell-based
Summary of the method: (§5)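 Lysate (800 µg) from confluent HaCaT cells in RIPA buffer was mixed with biotin or biotinylated agent (10 nmole each). Pull-down was done with streptavidin-agarose beads overnight at 4°C. Beads were washed in ice-cold PBS, and bound KEAP1 and NRF2 were detected by Western blot.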

[24] = target: T1, Nuclear factor erythroid 2-related factor 2 (Homo sapiens) (UniProt Q16236); assay: Binding affinity to NRF2 in human HaCaT cells at 10 nmol by immunoprecipitation assay; type: cell-based; summary of the method: as §5
T1 sequence (whole entry): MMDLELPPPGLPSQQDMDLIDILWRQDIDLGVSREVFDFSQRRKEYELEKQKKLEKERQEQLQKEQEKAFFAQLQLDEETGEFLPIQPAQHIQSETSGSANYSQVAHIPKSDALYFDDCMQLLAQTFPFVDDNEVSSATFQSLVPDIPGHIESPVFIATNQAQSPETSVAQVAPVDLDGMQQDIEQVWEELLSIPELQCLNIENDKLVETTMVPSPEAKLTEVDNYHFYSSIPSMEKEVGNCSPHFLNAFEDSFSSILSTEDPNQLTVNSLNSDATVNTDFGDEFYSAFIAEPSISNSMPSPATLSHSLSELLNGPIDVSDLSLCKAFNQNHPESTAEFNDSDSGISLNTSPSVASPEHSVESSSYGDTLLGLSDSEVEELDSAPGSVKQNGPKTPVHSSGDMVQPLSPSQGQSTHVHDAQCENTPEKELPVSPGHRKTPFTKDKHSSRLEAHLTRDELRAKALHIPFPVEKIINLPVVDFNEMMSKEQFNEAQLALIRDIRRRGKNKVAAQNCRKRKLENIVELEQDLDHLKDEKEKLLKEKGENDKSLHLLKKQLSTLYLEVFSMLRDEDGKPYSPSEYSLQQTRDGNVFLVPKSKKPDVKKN

Sequence of Kelch-like ECH-associated protein 1 (Mus musculus) (Q9Z2X8 whole entry): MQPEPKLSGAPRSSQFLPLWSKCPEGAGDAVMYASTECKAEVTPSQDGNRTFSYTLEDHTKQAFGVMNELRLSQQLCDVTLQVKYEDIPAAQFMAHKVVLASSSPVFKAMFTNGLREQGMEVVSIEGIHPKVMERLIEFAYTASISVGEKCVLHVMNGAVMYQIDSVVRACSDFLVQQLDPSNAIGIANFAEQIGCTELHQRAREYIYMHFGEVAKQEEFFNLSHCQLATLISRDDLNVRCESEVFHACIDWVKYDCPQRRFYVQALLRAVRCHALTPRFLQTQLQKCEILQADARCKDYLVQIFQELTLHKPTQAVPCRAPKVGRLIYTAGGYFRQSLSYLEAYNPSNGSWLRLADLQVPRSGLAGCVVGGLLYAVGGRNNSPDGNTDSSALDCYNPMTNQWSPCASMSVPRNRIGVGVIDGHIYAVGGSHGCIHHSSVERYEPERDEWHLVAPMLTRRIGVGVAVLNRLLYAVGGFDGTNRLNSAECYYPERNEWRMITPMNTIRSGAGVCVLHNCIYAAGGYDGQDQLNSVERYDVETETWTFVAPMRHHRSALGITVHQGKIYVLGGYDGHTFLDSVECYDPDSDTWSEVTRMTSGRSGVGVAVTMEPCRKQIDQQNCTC
Sequence of Kelch-like ECH-associated protein 1 (Homo sapiens) (Q14145 whole entry): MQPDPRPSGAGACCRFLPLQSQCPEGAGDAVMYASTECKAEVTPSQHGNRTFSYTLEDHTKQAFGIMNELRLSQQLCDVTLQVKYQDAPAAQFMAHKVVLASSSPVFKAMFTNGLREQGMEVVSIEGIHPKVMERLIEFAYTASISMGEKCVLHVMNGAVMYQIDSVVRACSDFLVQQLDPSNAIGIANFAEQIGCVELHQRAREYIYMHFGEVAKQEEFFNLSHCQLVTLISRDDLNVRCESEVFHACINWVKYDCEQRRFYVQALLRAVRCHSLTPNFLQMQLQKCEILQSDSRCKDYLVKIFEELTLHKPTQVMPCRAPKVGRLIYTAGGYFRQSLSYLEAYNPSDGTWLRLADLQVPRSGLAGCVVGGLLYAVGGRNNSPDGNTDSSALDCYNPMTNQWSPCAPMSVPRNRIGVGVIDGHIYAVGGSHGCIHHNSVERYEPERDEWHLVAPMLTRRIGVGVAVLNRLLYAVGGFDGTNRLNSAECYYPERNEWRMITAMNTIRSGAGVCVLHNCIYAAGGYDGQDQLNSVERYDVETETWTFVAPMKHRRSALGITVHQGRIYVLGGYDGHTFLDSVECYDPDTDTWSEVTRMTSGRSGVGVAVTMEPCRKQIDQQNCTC

SMILES: CCCCCCCCC/C=C1/C(=O)O[C@@H](C)[C@H]1O
Activity [21]: Active | Activity (HaCaT [14]): Non-Toxic | Activity [22]: Tde

SMILES: CCC/C=C1/C(=O)O[C@@H](C)[C@H]1O
Activity [21]: inactive

SMILES: C[C@@H]1OC(=O)/C(=C/CCCCCCCCCCCCNC(=O)CCCC[C@@H]2SC[C@@H]3NC(=O)N[C@@H]32)[C@@H]1O
Activity [23]: Active | Activity [24]: inactive

SMILES: CCCCC/C=C1/C(=O)O[C@@H](C)[C@H]1O
Activity [21]: inactive

SMILES: CCCCCCCCCCC/C=C1/C(=O)O[C@@H](C)[C@H]1O
Activity [21]: Active | Activity (HaCaT [14]): Non-Toxic | Activity [22]: Tde

SMILES: CCCCCCCCCCCCC/C=C1/C(=O)O[C@@H](C)[C@H]1OC(=O)CC(C)C
Activity [21]: inactive

SMILES: CCCCCCCCCCCC/C=C1/C(=O)O[C@@H](C)[C@H]1O
Activity (Mus musculus [3]): Active | Activity [21]: Active | Activity (Mus musculus [12]): Active | Activity (HaCaT [14]): Non-Toxic | Activity (Mus musculus [17]): Active | Activity [22]: Tde

SMILES: CCCCCCCCCCCCCC[C@@H]1C[C@H](O)OC1=O
Activity [21]: inactive

SMILES: CCCCCCCCCCCCCC[C@H]1C(=O)O[C@@H](O)[C@H]1O
Activity [21]: inactive

The next lines start with results.

Activity [1]: Active | Activity [9]: inactive | Activity [11]: Active | Activity [16]: Tde | Activity [18]: Active | Activity [19]: Active | Activity [20]: inactive
SMILES: CCCCCCCCCCCCC/C=C1/C(=O)O[C@@H](C)[C@H]1O
Activity (HaCaT [2]): Non-Toxic | Activity (Mus musculus [3]): Active | Activity (HaCaT [4]): Non-Toxic | Activity (Mus musculus [5]): Active | Activity (Mus musculus [6]): Active | Activity (HaCaT [7]): Non-Toxic | inhibition (Mus musculus [8]): Active | inhibition (Mus musculus [10]): Active | Activity (Mus musculus [12]): Active | inhibition (Mus musculus [13]): Active | Activity (HaCaT [14]): Non-Toxic | Activity (HaCaT [15]): Non-Toxic | Activity (Mus musculus [17]): Active

Activity [21]: Active
SMILES: CCCCCCCCCCCCC/C=C1/C(=O)O[C@@H](C)[C@@H]1O

Activity [21]: inactive
SMILES: CCCCCCCCCCCCC/C=C1\C[C@H](C)OC1=O

Activity [21]: Active
SMILES: CCCCCCCCCCCCC/C=C1\C(=O)O[C@@H](C)[C@H]1O

Activity [21]: Active | Activity [22]: Tde
SMILES: CCCCCCCCCC/C=C1/C(=O)O[C@@H](C)[C@H]1O
Activity (HaCaT [14]): Non-Toxic
